Reference: ChEMBL document CHEMBL2412988, “Synthesis, pH-dependent, and plasma stability of meropenem prodrugs for potential use against drug-resistant tuberculosis” (Bioorg Med Chem, 2013)

Tested on: not listed separately
Assay: Half life in MES buffer at 100 uM at pH 6 by HPLC analysis
Assay type: physicochemical
Settings: pH 6, 100 µM; call rule not given here
Outline: (§1)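 Meropenem or prodrug at 100 µM final (from a 5.0 mM DMSO stock) incubated at 37 °C in triplicate in simulated gastric fluid pH 1.2, 100 mM MES pH 6.0, or pH 7.4 buffer, after 2 min buffer pre-warming. Aliquots taken at 0–120 min and injected directly onto reversed-phase HPLC with UV at 300 nm. Half-life, % prodrug remaining at 120 min, or species concentration over time was reported.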

SMILES | t1/2 [min]
C[C@@H](O)[C@H]1C(=O)N2C(C(=O)OCOC(=O)O[C@H]3CCCCc4ccccc43)=C(S[C@@H]3CN[C@H](C(=O)N(C)C)C3)[C@H](C)[C@H]12 | 32
CC(=O)N1C[C@@H](SC2=C(C(=O)OCOC(=O)O[C@H]3CCCCc4ccccc43)N3C(=O)[C@H]([C@@H](C)O)[C@H]3[C@H]2C)C[C@H]1C(=O)N(C)C | 28
CC(OC(=O)O[C@H]1CCCCc2ccccc21)OC(=O)C1=C(S[C@@H]2CN[C@H](C(=O)N(C)C)C2)[C@H](C)[C@@H]2[C@@H]([C@@H](C)O)C(=O)N12 (mixture of isomers) | 80

Tested on: not listed separately
Assay: Half life in Dunkin-Hartley guinea pig plasma at 5 mM by HPLC analysis
Assay type: ADME, cell-free, Cavia porcellus
Settings: 5000 µM
Outline: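 Pooled plasma from female Dunkin Hartley guinea pigs was pre-warmed 2 min at 37 °C, then prodrug was added from a 5.0 mM stock. Runs were in triplicate. Aliquots were taken at 0, 2.5, 5, 10, 15 and 30 min, quenched with an equal volume of acetonitrile, filtered and analysed by reversed-phase HPLC at 300 nm for half-life.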

SMILES | t1/2 [min]
C[C@@H](O)[C@H]1C(=O)N2C(C(=O)OCOC(=O)O[C@@H]3CCCCc4ccccc43)=C(S[C@@H]3CN[C@H](C(=O)N(C)C)C3)[C@H](C)[C@H]12 | 0.9
C[C@@H](O)[C@H]1C(=O)N2C(C(=O)OCOC(=O)O[C@H]3CCCCc4ccccc43)=C(S[C@@H]3CN[C@H](C(=O)N(C)C)C3)[C@H](C)[C@H]12 | 1.3

Tested on: not listed separately
Assay: Chemical stability of the compound in simulated gastric fluid assessed as drug degradation at 10 uM after 30 mins at pH 1.2
Assay type: physicochemical
Settings: read-out: Drug degradation

SMILES | degraded at 0.5 h, 10 µM [%]
C[C@@H](O)[C@H]1C(=O)N2C(C(=O)O)=C(S[C@@H]3CN[C@H](C(=O)N(C)C)C3)[C@H](C)[C@H]12 [MEROPENEM] | 80

Tested on: Plasma
Assay: Half life in human plasma at 5 mM by HPLC analysis
Assay type: ADME, cell-free
Settings: 5000 µM

SMILES | t1/2 [min]
C[C@@H](O)[C@H]1C(=O)N2C(C(=O)OCOC(=O)O[C@@H]3CCCCc4ccccc43)=C(S[C@@H]3CN[C@H](C(=O)N(C)C)C3)[C@H](C)[C@H]12 | 34
C[C@@H](O)[C@H]1C(=O)N2C(C(=O)OCOC(=O)O[C@H]3CCCCc4ccccc43)=C(S[C@@H]3CN[C@H](C(=O)N(C)C)C3)[C@H](C)[C@H]12 | 44

Tested on: not listed separately
Assay: Chemical stability of the compound in simulated gastric fluid assessed as compound remaining at 10 uM after 60 mins at pH 1.2
Assay type: physicochemical
Settings: read-out: Stability

SMILES | remaining at 1 h, 10 µM [%]
Nc1nc(/C(=C/CC(=O)O)C(=O)N[C@@H]2C(=O)N3C(C(=O)O)=CCS[C@H]23)cs1 [CEFTIBUTEN] | 94
C[C@@H](O)[C@H]1C(=O)N2C(C(=O)O)=C([C@H]3CCCO3)S[C@H]12 [FAROPENEM] | 70
C[C@@H](O)[C@H]1C(=O)N2C(C(=O)O)=C(S[C@@H]3CN[C@H](C(=O)N(C)C)C3)[C@H](C)[C@H]12 [MEROPENEM] | 5

Tested on: not listed separately
Assay: Half life in HEPES buffer at 100 uM at pH 7.4 by HPLC analysis
Assay type: physicochemical
Settings: pH 7.4, 100 µM
Outline: as §1

SMILES | t1/2 [min]
C[C@@H](O)[C@H]1C(=O)N2C(C(=O)OCOC(=O)O[C@@H]3CCCCc4ccccc43)=C(S[C@@H]3CN[C@H](C(=O)N(C)C)C3)[C@H](C)[C@H]12 | 27
C[C@@H](O)[C@H]1C(=O)N2C(C(=O)OCOC(=O)O[C@H]3CCc4ccccc43)=C(S[C@@H]3CN[C@H](C(=O)N(C)C)C3)[C@H](C)[C@H]12 | < 1
C[C@@H](O)[C@H]1C(=O)N2C(C(=O)OCOC(=O)O[C@H]3CCCCc4ccccc43)=C(S[C@@H]3CN[C@H](C(=O)N(C)C)C3)[C@H](C)[C@H]12 | 28
CC(=O)N1C[C@@H](SC2=C(C(=O)OCOC(=O)O[C@H]3CCCCc4ccccc43)N3C(=O)[C@H]([C@@H](C)O)[C@H]3[C@H]2C)C[C@H]1C(=O)N(C)C | 28
CC(OC(=O)O[C@H]1CCCCc2ccccc21)OC(=O)C1=C(S[C@@H]2CN[C@H](C(=O)N(C)C)C2)[C@H](C)[C@@H]2[C@@H]([C@@H](C)O)C(=O)N12 (mixture of isomers) | 64

Tested on: not listed separately
Assay: Stability in HEPES buffer assessed as prodrug conversion to 1-Benzosuberol at pH 7.4 by HPLC analysis
Assay type: physicochemical
Settings: not given

SMILES | Drug metabolism
C[C@@H](O)[C@H]1C(=O)N2C(C(=O)OCOC(=O)O[C@H]3CCCCc4ccccc43)=C(S[C@@H]3CN[C@H](C(=O)N(C)C)C3)[C@H](C)[C@H]12 | Active

Tested on: not listed separately
Assay: Lipophilicity, log D of the compound
Assay type: physicochemical
Settings: octanol/water

SMILES | logD
C[C@@H](O)[C@H]1C(=O)N2C(C(=O)O)=C(S[C@@H]3CN[C@H](C(=O)N(C)C)C3)[C@H](C)[C@H]12 [MEROPENEM] | < 2.5

Tested on: not listed separately
Assay: Half life in simulated gastric fluid at 100 uM at pH 1.2 by HPLC analysis
Assay type: physicochemical
Settings: simulated gi fluid, pH 1.2, 100 µM
Outline: as §1

SMILES | t1/2 [min]
C[C@@H](O)[C@H]1C(=O)N2C(C(=O)OCOC(=O)O[C@@H]3CCCCc4ccccc43)=C(S[C@@H]3CN[C@H](C(=O)N(C)C)C3)[C@H](C)[C@H]12 | 11
C[C@@H](O)[C@H]1C(=O)N2C(C(=O)OCOC(=O)O[C@H]3CCCCc4ccccc43)=C(S[C@@H]3CN[C@H](C(=O)N(C)C)C3)[C@H](C)[C@H]12 | 9.3
CC(=O)N1C[C@@H](SC2=C(C(=O)OCOC(=O)O[C@H]3CCCCc4ccccc43)N3C(=O)[C@H]([C@@H](C)O)[C@H]3[C@H]2C)C[C@H]1C(=O)N(C)C | 7
CC(OC(=O)O[C@H]1CCCCc2ccccc21)OC(=O)C1=C(S[C@@H]2CN[C@H](C(=O)N(C)C)C2)[C@H](C)[C@@H]2[C@@H]([C@@H](C)O)C(=O)N12 (mixture of isomers) | 18

Tested on: not listed separately
Assay: Stability in HEPES buffer assessed as prodrug conversion to meropenem at pH 7.4 by HPLC analysis
Assay type: physicochemical
Settings: not given
Outline: as §1

SMILES | Drug metabolism
C[C@@H](O)[C@H]1C(=O)N2C(C(=O)OCOC(=O)O[C@H]3CCCCc4ccccc43)=C(S[C@@H]3CN[C@H](C(=O)N(C)C)C3)[C@H](C)[C@H]12 | Active
